Assay results reported in ChEMBL document CHEMBL5108089, “Structure-based discovery of potent inhibitors of Axl: design, synthesis, and biological evaluation” (RSC Med Chem, 2022).

Key:
[1] = Intrinsic clearance in rat; format: ADME
[2] = Metabolic stability in rat liver microsomes assessed as half-life preincubated for 10 mins followed by NADPH addition and measured upto 60 mins by LC-MS/MS analysis; format: ADME, Microsome; details: time < 70 min
[3] = Intrinsic clearance in human; format: ADME
[4] = Metabolic stability in human liver microsomes assessed as intrinsic clearance preincubated for 10 mins followed by NADPH addition and measured upto 60 mins by LC-MS/MS analysis; format: ADME, Microsome; details: time < 70 min, read-out: CLH
[5] = Metabolic stability in human liver microsomes assessed as half-life preincubated for 10 mins followed by NADPH addition and measured upto 60 mins by LC-MS/MS analysis; format: ADME, Microsome; details: time < 70 min
[6] = Metabolic stability in rat liver microsomes assessed as intrinsic clearance preincubated for 10 mins followed by NADPH addition and measured upto 60 mins by LC-MS/MS analysis; format: ADME, Microsome; details: time < 70 min, read-out: CLH
[7] = target: T1, Tyrosine-protein kinase receptor UFO (Homo sapiens, UniProt P30530); test: Inhibition of human Axl using KKSRGDYMTMQIG as substrate incubated for 40 mins in the presence of [gamma33P]ATP by scintillation counting analysis
T1 sequence (P30530 whole entry): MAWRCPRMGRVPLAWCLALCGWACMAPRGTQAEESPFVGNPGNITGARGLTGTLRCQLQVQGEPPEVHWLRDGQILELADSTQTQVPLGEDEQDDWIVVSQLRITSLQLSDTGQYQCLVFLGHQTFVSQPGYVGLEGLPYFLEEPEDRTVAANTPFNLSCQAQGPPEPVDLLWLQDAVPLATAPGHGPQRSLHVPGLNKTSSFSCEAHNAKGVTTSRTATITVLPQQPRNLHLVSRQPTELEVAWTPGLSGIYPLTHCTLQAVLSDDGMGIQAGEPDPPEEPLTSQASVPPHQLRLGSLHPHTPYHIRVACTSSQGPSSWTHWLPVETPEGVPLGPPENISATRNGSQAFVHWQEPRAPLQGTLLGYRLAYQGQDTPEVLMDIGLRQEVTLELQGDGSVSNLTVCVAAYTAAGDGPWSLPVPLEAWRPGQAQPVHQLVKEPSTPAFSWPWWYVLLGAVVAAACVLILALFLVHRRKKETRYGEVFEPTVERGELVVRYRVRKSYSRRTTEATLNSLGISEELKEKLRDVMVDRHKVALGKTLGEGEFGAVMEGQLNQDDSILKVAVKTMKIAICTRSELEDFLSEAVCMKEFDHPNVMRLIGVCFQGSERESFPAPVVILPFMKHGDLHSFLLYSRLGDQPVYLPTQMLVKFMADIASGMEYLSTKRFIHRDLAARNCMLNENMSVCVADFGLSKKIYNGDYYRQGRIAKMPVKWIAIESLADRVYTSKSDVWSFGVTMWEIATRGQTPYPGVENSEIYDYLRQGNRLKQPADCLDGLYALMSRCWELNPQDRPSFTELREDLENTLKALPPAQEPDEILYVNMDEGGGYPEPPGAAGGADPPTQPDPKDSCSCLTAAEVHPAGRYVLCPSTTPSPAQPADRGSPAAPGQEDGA

[8] = target: Tyrosine-protein kinase JAK2 (Homo sapiens, UniProt O60674); test: Inhibition of human JAK2 using KTFCGTPEYLAPEVRREPRILSEEEQEMFRDFDYIADWC as substrate incubated for 40 mins in the presence of [gamma33P]ATP by scintillation counting analysis
In short: (§1)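 Human kinase, radiometric: incubated in 8 mM MOPS pH 7.0, 0.2 mM EDTA, 10 mM magnesium acetate with [γ-33P]-ATP; started by Mg/ATP mix, 40 min at room temperature, stopped with phosphoric acid to 0.5%. Spotted on P30 filtermat, washed 4×4 min in 0.425% phosphoric acid and once in methanol, dried, scintillation counted.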

[9] = target: Aurora kinase B (Homo sapiens, UniProt Q96GD4); test: Inhibition of human Aurora B using AKRRRLSSLRA as substrate incubated for 40 mins in the presence of [gamma33P]ATP by scintillation counting analysis; in short: as §1
[10] = target: ALK tyrosine kinase receptor (Homo sapiens, UniProt Q9UM73); test: Inhibition of human ALK using KKKSPGEYVNIEFG as substrate incubated for 40 mins in the presence of [gamma33P]ATP by scintillation counting analysis; in short: as §1
[11] = Oral bioavailability in Sprague-Dawley rat at 5 mg/kg measured upto 24 hrs by LC-MS/MS analysis; format: ADME, organism-based; details: in vivo
[12] = Cmax in Sprague-Dawley rat at 5 mg/kg, po measured upto 24 hrs by LC-MS/MS analysis; format: ADME, organism-based; design: dose 5 mg/kg, time < 24 hrs, route po; details: in vivo
[13] = Half-life in Sprague-Dawley rat at 5 mg/kg, po measured upto 24 hrs by LC-MS/MS analysis; format: ADME, organism-based; details: in vivo
[14] = Clearance in Sprague-Dawley rat at 1 mg/kg, iv measured upto 24 hrs by LC-MS/MS analysis; format: ADME, organism-based; details: in vivo
[15] = Cmax in Sprague-Dawley rat at 1 mg/kg, iv measured upto 24 hrs by LC-MS/MS analysis; format: ADME, organism-based; design: time < 24 hrs, dose 1 mg/kg, route iv; details: in vivo
[16] = Half-life in Sprague-Dawley rat at 1 mg/kg, iv measured upto 24 hrs by LC-MS/MS analysis; format: ADME, organism-based; details: in vivo
[17] = AUC (0 to last) in Sprague-Dawley rat at 1 mg/kg, iv measured upto 24 hrs by LC-MS/MS analysis; format: ADME, organism-based; design: dose 1 mg/kg, time < 24 hrs, route iv; details: in vivo
[18] = AUC (0 to last) in Sprague-Dawley rat at 5 mg/kg, po measured upto 24 hrs by LC-MS/MS analysis; format: ADME, organism-based; design: dose 5 mg/kg, time < 24 hrs, route po; details: in vivo

Sequence of Tyrosine-protein kinase JAK2 (O60674 whole entry): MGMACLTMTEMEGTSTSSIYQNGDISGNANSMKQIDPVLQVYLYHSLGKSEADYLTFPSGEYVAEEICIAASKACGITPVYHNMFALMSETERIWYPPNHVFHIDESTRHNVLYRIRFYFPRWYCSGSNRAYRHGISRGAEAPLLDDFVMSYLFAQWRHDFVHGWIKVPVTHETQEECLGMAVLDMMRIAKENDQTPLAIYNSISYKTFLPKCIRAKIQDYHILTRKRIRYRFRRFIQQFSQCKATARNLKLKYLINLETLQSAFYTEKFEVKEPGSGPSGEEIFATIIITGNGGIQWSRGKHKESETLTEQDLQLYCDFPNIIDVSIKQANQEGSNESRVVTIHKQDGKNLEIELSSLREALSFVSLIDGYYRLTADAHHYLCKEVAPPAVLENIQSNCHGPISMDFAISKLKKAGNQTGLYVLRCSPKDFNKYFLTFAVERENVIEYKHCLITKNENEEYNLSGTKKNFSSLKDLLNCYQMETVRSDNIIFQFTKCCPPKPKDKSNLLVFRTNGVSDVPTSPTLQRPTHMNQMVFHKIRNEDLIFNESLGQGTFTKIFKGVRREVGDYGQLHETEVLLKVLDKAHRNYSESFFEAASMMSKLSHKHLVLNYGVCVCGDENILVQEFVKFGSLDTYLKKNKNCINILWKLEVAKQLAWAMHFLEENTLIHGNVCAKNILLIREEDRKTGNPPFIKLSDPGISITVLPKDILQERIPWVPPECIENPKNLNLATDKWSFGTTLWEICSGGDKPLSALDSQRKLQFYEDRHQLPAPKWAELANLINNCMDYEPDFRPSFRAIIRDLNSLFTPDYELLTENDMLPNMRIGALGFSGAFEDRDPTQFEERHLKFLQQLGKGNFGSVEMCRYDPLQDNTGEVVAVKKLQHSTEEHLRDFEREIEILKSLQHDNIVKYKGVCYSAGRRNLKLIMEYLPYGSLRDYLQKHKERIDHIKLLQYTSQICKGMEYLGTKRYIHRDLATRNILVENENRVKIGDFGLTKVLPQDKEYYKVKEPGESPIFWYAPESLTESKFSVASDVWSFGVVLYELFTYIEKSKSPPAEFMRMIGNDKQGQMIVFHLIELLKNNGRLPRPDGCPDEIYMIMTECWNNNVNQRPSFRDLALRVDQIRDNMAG
Sequence of ALK tyrosine kinase receptor (Q9UM73 whole entry): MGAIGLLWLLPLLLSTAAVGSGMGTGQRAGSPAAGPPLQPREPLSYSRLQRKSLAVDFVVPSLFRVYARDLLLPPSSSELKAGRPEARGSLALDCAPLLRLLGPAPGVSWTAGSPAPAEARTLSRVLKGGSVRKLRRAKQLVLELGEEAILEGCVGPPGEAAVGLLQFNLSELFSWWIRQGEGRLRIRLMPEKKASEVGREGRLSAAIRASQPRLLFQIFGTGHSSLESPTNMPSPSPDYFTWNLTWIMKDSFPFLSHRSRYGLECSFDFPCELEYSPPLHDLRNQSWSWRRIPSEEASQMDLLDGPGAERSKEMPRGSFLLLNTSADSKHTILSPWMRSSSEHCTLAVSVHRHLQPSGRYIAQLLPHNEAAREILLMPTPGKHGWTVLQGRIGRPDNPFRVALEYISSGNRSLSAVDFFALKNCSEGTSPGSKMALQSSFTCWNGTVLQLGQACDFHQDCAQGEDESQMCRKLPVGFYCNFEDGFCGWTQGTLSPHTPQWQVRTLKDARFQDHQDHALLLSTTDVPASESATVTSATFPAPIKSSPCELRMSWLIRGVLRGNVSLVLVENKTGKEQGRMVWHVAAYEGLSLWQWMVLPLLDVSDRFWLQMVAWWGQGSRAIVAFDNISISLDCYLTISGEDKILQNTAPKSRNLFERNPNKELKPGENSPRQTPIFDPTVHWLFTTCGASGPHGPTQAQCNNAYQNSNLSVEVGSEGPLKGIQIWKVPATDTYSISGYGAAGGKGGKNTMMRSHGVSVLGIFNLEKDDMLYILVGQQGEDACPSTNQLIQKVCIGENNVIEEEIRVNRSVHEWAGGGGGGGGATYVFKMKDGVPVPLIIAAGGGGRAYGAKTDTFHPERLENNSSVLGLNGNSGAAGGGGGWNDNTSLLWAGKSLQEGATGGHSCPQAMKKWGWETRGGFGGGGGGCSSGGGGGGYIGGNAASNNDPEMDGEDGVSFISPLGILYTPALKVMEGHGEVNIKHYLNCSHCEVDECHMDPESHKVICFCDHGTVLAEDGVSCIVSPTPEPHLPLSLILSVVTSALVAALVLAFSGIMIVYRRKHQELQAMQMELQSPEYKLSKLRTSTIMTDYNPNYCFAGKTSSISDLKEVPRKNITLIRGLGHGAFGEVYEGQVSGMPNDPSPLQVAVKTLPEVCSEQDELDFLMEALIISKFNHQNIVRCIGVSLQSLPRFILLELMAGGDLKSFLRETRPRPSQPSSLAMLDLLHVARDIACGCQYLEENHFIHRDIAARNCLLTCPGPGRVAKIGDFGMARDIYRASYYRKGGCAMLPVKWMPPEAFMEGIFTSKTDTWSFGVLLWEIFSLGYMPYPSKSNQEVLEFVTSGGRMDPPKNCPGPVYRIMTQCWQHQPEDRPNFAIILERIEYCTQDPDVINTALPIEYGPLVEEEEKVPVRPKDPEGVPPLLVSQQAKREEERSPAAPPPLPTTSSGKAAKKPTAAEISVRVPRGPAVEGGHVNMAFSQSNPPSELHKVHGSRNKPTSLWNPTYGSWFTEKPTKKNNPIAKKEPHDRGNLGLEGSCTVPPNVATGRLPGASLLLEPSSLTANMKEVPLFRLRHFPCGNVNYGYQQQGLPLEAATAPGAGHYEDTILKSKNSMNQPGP
Sequence of Aurora kinase B (Q96GD4 whole entry): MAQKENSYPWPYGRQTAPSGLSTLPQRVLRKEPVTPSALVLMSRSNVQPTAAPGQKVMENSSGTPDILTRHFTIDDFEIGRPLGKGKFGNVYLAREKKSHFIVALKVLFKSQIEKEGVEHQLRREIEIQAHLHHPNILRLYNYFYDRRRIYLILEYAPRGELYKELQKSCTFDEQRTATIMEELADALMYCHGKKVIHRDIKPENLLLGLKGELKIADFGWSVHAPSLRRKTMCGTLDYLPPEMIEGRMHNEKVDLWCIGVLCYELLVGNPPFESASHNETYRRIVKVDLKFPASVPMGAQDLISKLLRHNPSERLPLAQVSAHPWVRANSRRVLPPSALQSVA

CLint scaled [1] [mL/min/kg]	half-life [2] [min]	CLint scaled [3] [mL/min/kg]	CLint scaled [4] [mL/min/kg]	half-life [5] [min]	CLint scaled [6] [mL/min/kg]	IC50 [7] [nM]	IC50 [8] [nM]	IC50 [9] [nM]	IC50 [10] [nM]	bioavailability [11] [%]	Cmax [12] [ng/mL]	half-life [13] [min]	clearance [14] [mL/min/kg]	Cmax [15] [ng/mL]	half-life [16] [min]	AUClast [17] [ng·h/mL]	AUClast [18] [ng·h/mL]	SMILES
–	–	–	–	–	–	11	130	4	500	–	–	–	–	–	–	–	–	Cc1nc(-c2ccccc2Nc2nc(Nc3ccc(CN4CCN(C)CC4)cc3)ncc2Cl)n[nH]1
48.3	6.4	14.5	48	36.2	389	–	–	–	–	–	–	–	–	–	–	–	–	CN1CCC(Oc2ccc(Nc3ncc(Cl)c(Nc4ccccc4-c4nnn(C)n4)n3)cc2)CC1
50.4	4.3	20.1	646	2.7	582	–	–	–	–	21.5	46.8	176	82.8	89.8	106	187	158	CN1CCN(Cc2ccc(Nc3ncc(Cl)c(Nc4ccccc4S(=O)(=O)N(C)C)n3)cc2)CC1 [DUBERMATINIB]
12.5	153	7.2	11.2	156	16.2	–	–	–	–	26.6	169	79.2	32.5	337	89.4	497	661	CC(=O)N1CCN(c2ccc(Nc3ncc(Cl)c(Nc4ccccc4-c4ncn(C(C)C)n4)n3)cc2)CC1
52.5	2.3	20.3	953	1.82	1090	–	–	–	–	–	–	–	–	–	–	–	–	CC(=O)N1CCc2ccc(Nc3ncc(Cl)c(Nc4ccccc4S(=O)(=O)N(C)C)n3)cc2C1
52.4	2.4	20.1	720	2.4	1040	14	–	–	–	–	–	–	–	–	–	–	–	CN1CCc2ccc(Nc3ncc(Cl)c(Nc4ccccc4S(=O)(=O)N(C)C)n3)cc2C1
47.5	7.3	19.6	393	4.4	339	–	–	–	–	–	–	–	–	–	–	–	–	CN1CC2CN(C(=O)c3ccc(Nc4ncc(Cl)c(Nc5ccccc5S(=O)(=O)N(C)C)n4)cc3)CC2C1 (stereo not drawn)

SMILES	CLint scaled [1] [mL/min/kg]	half-life [2] [min]	CLint scaled [3] [mL/min/kg]	CLint scaled [4] [mL/min/kg]	half-life [5] [min]	CLint scaled [6] [mL/min/kg]	IC50 [7] [nM]	IC50 [8] [nM]	IC50 [9] [nM]	IC50 [10] [nM]	bioavailability [11] [%]	Cmax [12] [ng/mL]	half-life [13] [min]	clearance [14] [mL/min/kg]	Cmax [15] [ng/mL]	half-life [16] [min]	AUClast [17] [ng·h/mL]	AUClast [18] [ng·h/mL]
CN1CCC(N(C)c2ccc(Nc3ncc(Cl)c(Nc4ccccc4-c4ncn(C)n4)n3)cc2)CC1	41.2	15.4	11	23.4	74.2	162	–	–	–	–	–	–	–	–	–	–	–	–
